Among the data in ChEMBL document CHEMBL1128184, “Topoisomerase II-mediated DNA cleavage by adocia- and xestoquinones from the Philippine sponge Xestospongia sp” (J Med Chem, 1995) are IC50, Ratio and IC90 values, retold here.

One experiment has as its system HCT-116. Description: Cytotoxicity against HCT116 cells. In kind it is functional, cell-based. As to conditions: Homo sapiens. The essentials:
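HCT 116 human colon tumour cells in McCoy's medium with 10% FBS, seeded at 40 000 cells/well and allowed 4 h to attach. Drug added in DMSO (0.5%), 3 days continuous exposure, four replicate wells per dose. MTT (5 mg/mL in PBS) added for 4 h, formazan dissolved in acidic 2-propanol, A540 read against DMSO controls for percent growth inhibition.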

Another experiment concerns XRS6. Put plainly: Cytotoxicity against CHO cell line xrs6. The conditions noted are these: Cricetulus griseus. In kind it is functional, cell-based. The essentials: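 MTT assay on DNA double-strand-break repair-deficient CHO xrs-6 cells grown in αMEM with serum, seeded at 60 000 cells/well and allowed to attach 4 h. Drug added from DMSO stock, final DMSO 1% or less, four replicate wells per dose. Exposure 18 h, then drug-free medium. Absorbance at 540 nm, compared against DMSO-only wells to give percent growth inhibition.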

Experiment [1] is described as follows: Ratio of BR1 IC50 to xrs-6 IC50. It counts as functional. The gist of the method: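 MTT assay run in parallel on repair-competent CHO BR1 (40 000 cells/well) and repair-deficient xrs-6 (60 000 cells/well), both in αMEM with serum. 4 h attachment, then 18 h drug exposure from DMSO (final 1% or less), then drug-free medium. Four wells per dose, A540 against DMSO controls. The ratio is the BR1 IC50 divided by the xrs-6 IC50.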

Experiment [2] deals with T1, DNA topoisomerase 2 (Drosophila melanogaster) (UniProt P15348).
T1 sequence (whole entry): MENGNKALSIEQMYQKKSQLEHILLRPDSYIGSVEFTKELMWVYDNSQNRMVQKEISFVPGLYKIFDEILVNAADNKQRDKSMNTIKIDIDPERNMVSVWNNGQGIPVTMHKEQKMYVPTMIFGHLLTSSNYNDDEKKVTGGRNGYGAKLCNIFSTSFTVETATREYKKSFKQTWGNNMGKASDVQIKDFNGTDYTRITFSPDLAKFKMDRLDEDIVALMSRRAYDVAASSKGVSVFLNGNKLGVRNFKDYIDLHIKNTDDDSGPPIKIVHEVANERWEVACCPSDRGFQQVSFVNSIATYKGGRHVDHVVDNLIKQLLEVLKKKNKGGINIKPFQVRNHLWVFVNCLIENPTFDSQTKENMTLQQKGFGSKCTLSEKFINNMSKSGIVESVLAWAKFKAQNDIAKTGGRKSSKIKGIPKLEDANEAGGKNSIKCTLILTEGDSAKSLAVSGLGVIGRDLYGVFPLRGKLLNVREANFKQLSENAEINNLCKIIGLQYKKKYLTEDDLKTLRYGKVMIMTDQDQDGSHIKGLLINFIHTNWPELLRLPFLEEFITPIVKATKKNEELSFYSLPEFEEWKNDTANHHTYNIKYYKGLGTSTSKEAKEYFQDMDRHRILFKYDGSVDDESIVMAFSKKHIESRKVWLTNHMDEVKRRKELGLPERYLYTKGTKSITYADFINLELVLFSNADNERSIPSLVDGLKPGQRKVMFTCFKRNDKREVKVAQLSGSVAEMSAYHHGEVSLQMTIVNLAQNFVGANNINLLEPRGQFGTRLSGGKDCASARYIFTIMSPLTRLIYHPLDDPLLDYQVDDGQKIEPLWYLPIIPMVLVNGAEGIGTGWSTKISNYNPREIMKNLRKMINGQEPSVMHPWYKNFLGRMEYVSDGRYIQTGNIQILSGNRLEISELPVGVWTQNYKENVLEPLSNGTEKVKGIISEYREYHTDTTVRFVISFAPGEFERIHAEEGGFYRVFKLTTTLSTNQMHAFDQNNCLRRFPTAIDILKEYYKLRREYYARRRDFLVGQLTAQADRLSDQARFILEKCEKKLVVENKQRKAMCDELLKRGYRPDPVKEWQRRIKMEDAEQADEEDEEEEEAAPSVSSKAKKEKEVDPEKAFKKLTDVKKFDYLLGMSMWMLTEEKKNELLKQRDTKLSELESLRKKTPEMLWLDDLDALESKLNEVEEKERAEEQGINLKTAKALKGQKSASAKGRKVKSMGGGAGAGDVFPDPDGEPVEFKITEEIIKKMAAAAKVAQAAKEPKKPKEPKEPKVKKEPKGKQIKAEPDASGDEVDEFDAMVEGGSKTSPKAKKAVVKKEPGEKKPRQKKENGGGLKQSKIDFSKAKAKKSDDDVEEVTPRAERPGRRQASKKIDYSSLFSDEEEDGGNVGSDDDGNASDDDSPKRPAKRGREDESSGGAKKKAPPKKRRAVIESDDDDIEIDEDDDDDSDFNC
Put plainly: Inhibition of commercially obtained pure Drosophila Topoisomerase II in catalytic DNA unwinding. The gist of the method:
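Relaxation assay with supercoiled pBR322 (0.5 μg) and pure Drosophila topoisomerase II at 3 units per reaction. Buffer: 50 mM Tris-HCl pH 8.0, 120 mM KCl, 10 mM MgCl2, 1 mM ATP, 0.5 mM DTT, 30 μg/mL BSA. Drug added in DMSO.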

The target in experiment [3] is DNA topoisomerase II (Homo sapiens) (UniProt P11388+Q02880). Put plainly: In vitro inhibition of partially purified human ovarian carcinoma topoisomerase II of kDNA decatenation. It counts as protein assay. The essentials: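 Decatenation of kinetoplast DNA (0.2 μg) by one unit of partially purified human ovarian carcinoma topoisomerase II in 50 mM Tris-HCl pH 8.0, 120 mM KCl, 10 mM MgCl2, 1 mM ATP, 0.5 mM DTT, 30 μg/mL BSA. Compound added in DMSO. Stopped with sarkosyl stop buffer, 1% agarose/ethidium gel, UV visualization. Value is the concentration apparently inhibiting 90% of monomer-length kDNA production.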

Bounds are passed on as bounds.

Broadly, the IC50 is the concentration that gives 50% inhibition. With `C[C@@]12CCCc3coc(c31)C(=O)c1cc3c(cc12)C(=O)C1=NCCS(=O)(=O)C1=C3O` [ADOCIAQUINONE A], the IC50 in the experiment with HCT-116 amounted to 24 µM; in the experiment with XRS6, 78 µM. Further, in experiment [1], the Ratio stood at 3.

As to `COc1cc(NS(C)(=O)=O)ccc1Nc1c2ccccc2nc2ccccc12` [AMSACRINE], the midpoint of inhibition with XRS6, the IC50, lay at 0.24 µM. Moreover, the Ratio in experiment [1] amounted to 4.

Consider `C[C@@]12CCCc3coc(c31)C(=O)c1cc3c(cc12)C(=O)C(Cl)=C(O)C3=O`, for which the concentration for half-maximal inhibition (IC50) is 33 µM in the experiment with HCT-116 and 27 µM in the experiment with XRS6. Besides, the Ratio in experiment [1] was determined as 4.5.

By IC90 is commonly meant the concentration needed for an effect of 90%. A low value points to an effect from little substance. In experiment [2], `O=C1c2c(O)ccc(O)c2C(=O)c2c(NCCNCCO)ccc(NCCNCCO)c21` [MITOXANTRONE] registered an IC90 of 56 µM. The compound also yielded an IC50 in the experiment with XRS6 of 0.001 µM.

`C[C@@]12CCCc3coc(c31)C(=O)c1cc3c(cc12)C(=O)C1=C(NCCS1(=O)=O)C3=O` [ADOCIAQUINONE B]: the IC90 in experiment [3] is under 11 µM; in experiment [2] it was 78 µM. For the same compound, the IC50 stood at 21 µM in the experiment with HCT-116 and 23 µM with XRS6. Besides, in experiment [1], the Ratio is 3.

Turning to `C[C@@]12CCCc3coc(c31)C(=O)c1cc3c(cc12)C(=O)C(=O)C(Cl)=C3O`, the concentration for half-maximal inhibition (IC50) was found to be 33 µM with HCT-116 and 27 µM with XRS6. For the same compound, the Ratio in experiment [1] came to 4.5.

Consider `COC1=CC(=O)c2cc3c(cc2C1=O)C(=O)c1occ2c1[C@@]3(C)CCC2`, for which the half-inhibitory concentration (IC50) in the experiment with HCT-116 was 28 µM; in the experiment with XRS6, 4.3 µM. Besides, in experiment [1], the Ratio was determined as 3.

For the compound `C[C@@]12CCCc3coc(c31)C(=O)c1cc3c(cc12)C(=O)/C(=N/CCS(=O)(=O)O)C=C3O`, the IC50 with HCT-116 is over 143 µM; in the experiment on XRS6 it was over 287 µM.

In the case of `C[C@@]12CCCc3coc(c31)C(=O)c1cc3c(cc12)C(=O)C=C(NCCS(=O)(=O)O)C3=O`, the IC50 with HCT-116 was over 143 µM; in the experiment on XRS6, over 287 µM.

As for `COC1=CC(=O)c2cc3c(cc2C1=O)[C@]1(C)CCCc2coc(c21)C3=O`, the IC50 with HCT-116 turned out to be 28 µM; with XRS6, 4.3 µM. Moreover, the Ratio in experiment [1] was 3.

Regarding `COc1cc([C@@H]2c3cc4c(cc3[C@@H](O[C@@H]3O[C@@H]5CO[C@@H](C)O[C@H]5[C@H](O)[C@H]3O)[C@H]3COC(=O)[C@H]23)OCO4)cc(OC)c1O` [ETOPOSIDE], in experiment [2], it took 85 µM to reach the 90% level (IC90). Besides, half-maximal inhibition in the experiment on XRS6 (IC50) required 0.14 µM. Further, the Ratio in experiment [1] is 7.
